Measured values as given in ChEMBL document CHEMBL1137372, “Structural investigation of the 7-chloro-3-hydroxy-1H-quinazoline-2,4-dione scaffold to obtain AMPA and kainate receptor selective antagonists. Synthesis, pharmacological, and molecular modeling studies” (J Med Chem, 2006).

Key:
[1] = target: Glutamate receptor ionotropic, AMPA (Rattus norvegicus, UniProt P19490+P19491+P19492+P19493); test: Displacement of [3H]AMPA from AMPA receptor in rat cortical synaptic membrane; format: cell membranes
Glutamate NMDA receptor = test: Displacement of [3H]glycine from Gly/NMDA receptor in rat cortical synaptic membrane; format: cell membranes
[2] = Displacement of [3H]KA from high affinity KA receptor in rat cortical membrane; format: cell membranes
Method in brief: (§1)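 High- and low-affinity [3H]kainate binding to rat cortical membranes. Compounds were made up as a 1 mM stock in 50% DMSO and diluted in buffer. IC50s came from three or four displacement curves using four to six concentrations in triplicate, fitted with ALLFIT. Ki values are mean ± SEM of three or four determinations in triplicate.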

[3] = Antagonist activity against NMDA receptor assessed as inhibition of NMDA-induced depolarization in mouse cortex; format: functional, tissue-based
Method in brief: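 Mouse cortical wedge preparation. Depolarization was evoked with 5 µM NMDA. The IC50 is the concentration giving 50% inhibition of the depolarization, as mean ± SEM of three separate determinations.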

[4] = target: Glutamate receptor ionotropic, AMPA (Mus musculus, UniProt P23818+P23819+Q9Z2W8+Q9Z2W9); test: Antagonist activity against AMPA receptor assessed as inhibition of SAMPA-induced depolarization of mouse cortex
[5] = target: Glutamate receptor ionotropic, AMPA (Rattus norvegicus) (UniProt P19491+P19492+P19493+P19490); test: Displacement of [3H]AMPA from AMPA receptor in rat cortical synaptic membrane at 100 uM; format: cell membranes
[6] = target: Glutamate NMDA receptor (Rattus norvegicus) (UniProt P35439+Q00959+Q00960+Q00961+Q62645+Q8VHN2+Q9R1M7); test: Displacement of [3H]glycine from Gly/NMDA receptor in rat cortical synaptic membrane at 100 uM; format: cell membranes
Rattus norvegicus [7] = species: Rattus norvegicus; test: Displacement of [3H]KA from high affinity KA receptor in rat cortical membrane at 100 uM; format: cell membranes
Method in brief: (§2)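 Rat cortical membranes were used for the high-affinity and low-affinity [3H]kainate binding assays, following earlier published methods. Test compound was made as a 1 mM stock in 50% DMSO and diluted in buffer. The value is percent inhibition of specific binding at 100 µM.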

Rattus norvegicus [8] = species: Rattus norvegicus; test: Displacement of [3H]KA from low affinity KA receptor in rat cortical membrane at 100 uM; format: cell membranes; method in brief: as §2
Mus musculus [9] = test: Antinociceptive activity in mouse at 5 mg/kg, po measured as number of acetic acid-induced writhes by abdominal constriction assay; format: functional, Abdomen
[10] = Displacement of [3H]KA from low affinity KA receptor in rat cortical membrane; format: cell membranes; method in brief: as §1
Mus musculus [11] = test: Antinociceptive activity in mouse at 1 mg/kg, po measured as number of acetic acid-induced writhes by abdominal constriction assay; format: functional, Abdomen
Mus musculus [12] = test: Antinociceptive activity in mouse at 0.1 mg/kg, po measured as number of acetic acid-induced writhes by abdominal constriction assay; format: functional, Abdomen
Mus musculus [13] = test: Antinociceptive activity in mouse at 10 mg/kg, po measured as number of acetic acid-induced writhes by abdominal constriction assay; format: functional, Abdomen
Mus musculus [14] = test: Activity against mouse motor coordination measured as number of falls from the rod in 30 sec by rotarod test at 20 mg/kg, po after 30 mins; format: functional
Method in brief: (§3)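 Mice on a 3-cm rod rotating at 16 rpm, up to five at once. Drug dispersed in 1% sodium CMC and given po in 10 mL kg^-1 30 min before testing. Falls from the rod in 30 s were counted before treatment and at 30, 45 and 60 min after. Each value is the mean of eight mice.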

Mus musculus [15] = test: Activity against mouse motor coordination measured as number of falls from the rod in 30 sec by rotarod test at 20 mg/kg, po after 45 mins; format: functional; method in brief: as §3
Mus musculus [16] = test: Activity against mouse motor coordination measured as number of falls from the rod in 30 sec by rotarod test at 20 mg/kg, po after 60 mins; format: functional; method in brief: as §3
Mus musculus [17] = test: Activity against mouse motor coordination measured as number of falls from the rod in 30 sec by rotarod test at 50 mg/kg, po after 30 mins; format: functional; method in brief: as §3
Mus musculus [18] = test: Activity against mouse motor coordination measured as number of falls from the rod in 30 sec by rotarod test at 50 mg/kg, po after 45 mins; format: functional; method in brief: as §3
Mus musculus [19] = test: Activity against mouse motor coordination measured as number of falls from the rod in 30 sec by rotarod test at 50 mg/kg, po after 60 mins; format: functional; method in brief: as §3

Row | SMILES | Ki [1] [µM] | Ki (Glutamate NMDA receptor) [µM] | IC50 [2] [µM] | inhibition [5] [%] | inhibition [6] [%] | inhibition (Rattus norvegicus [7]) [%] | other results
1 | O=C1C=CCN1c1cc2c(=O)n(O)c(=O)[nH]c2cc1Cl | 6.2 | 42 | 10 |  |  |  | 
2 | O=c1ccn(-c2cc3c(=O)n(O)c(=O)[nH]c3cc2Cl)cc1 | 0.5 | 25 | 4.1 |  |  |  | IC50 [3]: > 80 µM; IC50 [4]: 3.5 µM
3 | O=C(NCc1ccccc1)Nc1cc2c(=O)n(O)c(=O)[nH]c2cc1Cl |  |  |  | 33 | 27 | 32 | 
4 | O=c1[nH]c2cc(Cl)ccc2c(=O)n1O |  | 0.24 | 140 |  |  |  | 
5 | O=C(Nc1cc2c(=O)n(O)c(=O)[nH]c2cc1Cl)c1ccccc1 | 45 |  | 52 |  | 33 |  | 
6 | O=C(O)c1ccc(C(=O)Nc2cc3c(=O)n(O)c(=O)[nH]c3cc2Cl)cc1 |  |  | 12.9 | 29 | 40 |  | inhibition (Rattus norvegicus [8]): 0%
7 | COC(=O)c1cccc(C(=O)Nc2cc3c(=O)n(O)c(=O)[nH]c3cc2Cl)c1 |  |  |  | 35 | 32 | 20 | 
8 | O=C(O)COn1c(=O)[nH]c2cc(Cl)ccc2c1=O | 99 | 90 |  |  |  | 5 | 
9 | O=C(O)c1ccn(-c2cc3c(=O)n(O)c(=O)[nH]c3cc2Cl)c1 | 1.3 |  | 13 |  | 44 |  | 
10 | O=C(O)Cc1ccccc1Nc1c(Cl)cccc1Cl [DICLOFENAC] |  |  |  |  |  |  | Activity (Mus musculus [9]): 18.2
11 | O=Cc1ccn(-c2cc3c(=O)n(O)c(=O)[nH]c3cc2Cl)c1 | 4.2 | 22.7 | 6.2 |  |  |  | 
12 | O=C(O)C(CCO)On1c(=O)[nH]c2cc(Cl)ccc2c1=O (racemic) |  |  |  | 35 | 40 | 10 | 
13 | CCOC(=O)COn1c(=O)[nH]c2cc(Cl)ccc2c1=O |  |  |  | 9 | 0 | 5 | 
14 | COC(=O)c1ccc(C(=O)Nc2cc3c(=O)n(O)c(=O)[nH]c3cc2Cl)cc1 |  |  |  | 43 | 10 | 28 | 
15 | O=C(O)CCC(=O)Nc1cc2c(=O)n(O)c(=O)[nH]c2cc1Cl | 8.4 |  | 5.4 |  | 8 |  | 
16 | O=C(O)c1cccc(C(=O)Nc2cc3c(=O)n(O)c(=O)[nH]c3cc2Cl)c1 | 60 |  | 100 |  | 32 |  | inhibition (Rattus norvegicus [8]): 0%
17 | O=c1[nH]c2cc(Cl)c(-n3cnnc3)cc2c(=O)n1O |  |  | 7 |  | 47 |  | IC50 [3]: 84 µM; IC50 [4]: 4.6 µM
18 | O=c1[nH]c2cc(Cl)c(-n3cccc3)cc2c(=O)n1O | 16.6 | 1 | 8.2 |  |  |  | 
19 | N[C@@H](Cn1ccc(=O)n(Cc2ccccc2C(=O)O)c1=O)C(=O)O | 117 |  | 46 |  | 20 |  | IC50 [10]: 15 µM
20 | CN1CCc2c(-c3ccc(S(=O)(=O)N(C)C)cc3)cc3c(c2C1)NC(=O)/C3=N\OC(CCO)C(=O)O (configuration not stated) | 0.043 | > 30 | 81 |  |  |  | 
21 | O=C(O)c1ccccc1C(=O)Nc1cc2c(=O)n(O)c(=O)[nH]c2cc1Cl | 16.5 |  | 0.62 |  | 40 |  | Activity (Mus musculus [11]): 26.1; Activity (Mus musculus [12]): 34.7; Activity (Mus musculus [13]): 24.5; Activity (Mus musculus [14]): 3.3; Activity (Mus musculus [15]): 2.6; Activity (Mus musculus [16]): 1.7; Activity (Mus musculus [17]): 4.8; Activity (Mus musculus [18]): 3.7; Activity (Mus musculus [19]): 3.2; IC50 [10]: 1.6 µM
22 | O=C1CCC(=O)N1c1cc2c(=O)n(O)c(=O)[nH]c2cc1Cl | 36 | 88 |  |  |  | 44 | 
23 | O=C1OCCC1On1c(=O)[nH]c2cc(Cl)ccc2c1=O (racemic) |  |  |  | 26 | 37 | 11 | 
